Pf Dd2 inh = blocks growth of Plasmodium falciparum Dd2 parasites; 94,000 compounds, 2.3% hits; P. falciparum Dd2 growth, SYBR Green, 72 h; active compounds read low; activity change, % at 10 µM; in the data active = activity change below about -80%; inconclusive = no clear call, values can overlap the other calls
KDM4C inh = blocks human GASC-1 (KDM4C) demethylase activity; Q9H3R0; GST-KDM4C 2-372, H3K9me3 peptide, LANCE TR-FRET; inhibition, % at 12.5 µM; 96,000 compounds, 0.15% hits; AID 720574;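 active = mean replicate inhibition above about 25%, with at least 55% of replicates also reaching it, limit read from the data, passing the limit was not always enough; inconclusive = only one of those two conditions met; inactive = neither condition met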
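Material: GST-tagged GASC-1 (JMJD2C) catalytic fragment, aa 2-372. Input: enzyme final amount 10 nM. Medium: HEPES buffer, pH 7.5, plus ascorbate. Reagent: H3K9me3 peptide substrate, Fe(II), 2-oxoglutarate. Doses: single dose. Times: reaction 30 min RT, detection step 1 h RT. Measured by: LANCE TR-FRET. Evaluation: Fall in 671/618 emission ratio as inhibition.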
IDH1 mut inh = inhibitors of human IDH1 R132H. IDH1 R132H reductase, diaphorase/resazurin fluorescence, 60 min. inhibition, % at 10 µM. 70,000 compounds, 0.18% hits. AID 624101. O75874; in the data active = inhibition above about 34%; inconclusive = no clear call, values can overlap the other calls; inactive = below about 11%;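 note: 0% = DMSO and 100% = no enzyme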
Target sequence (O75874 whole entry R132H): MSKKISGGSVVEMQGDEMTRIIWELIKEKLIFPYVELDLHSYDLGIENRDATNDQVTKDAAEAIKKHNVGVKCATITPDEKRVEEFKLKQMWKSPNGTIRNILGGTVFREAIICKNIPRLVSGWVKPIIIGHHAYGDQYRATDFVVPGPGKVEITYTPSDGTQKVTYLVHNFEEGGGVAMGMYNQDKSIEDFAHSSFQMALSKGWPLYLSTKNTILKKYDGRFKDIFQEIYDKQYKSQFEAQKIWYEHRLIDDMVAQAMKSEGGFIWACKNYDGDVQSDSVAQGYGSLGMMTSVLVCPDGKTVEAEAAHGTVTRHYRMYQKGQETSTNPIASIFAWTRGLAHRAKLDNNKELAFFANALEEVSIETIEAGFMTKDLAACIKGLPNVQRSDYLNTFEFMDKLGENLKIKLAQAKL
T cruzi growth-1 = blocks T. cruzi growth in NIH3T3 culture; T. cruzi beta-gal in NIH3T3, GalScreen luminescence, 90 h; inhibition, % at 8.34 µM; 77,000 compounds, 5.9% hits;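 active = mean inhibition above about 93%, with at least 55% of replicates each passing it, limit read from the data, passing the limit was not always enough; inconclusive = only one of those two conditions holds; inactive = neither condition holds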
T cruzi growth-2 = Trypanosoma cruzi proliferation inhibition; shares compounds with T cruzi growth-1; T. cruzi beta-gal in NIH3T3, GalScreen luminescence, 90 h; inhibition, % at 8.35 µM; 5,600 compounds, 72% hits; AID 651739;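 active = mean replicate inhibition above about 95% and at least 55% of replicates individually reaching it, limit read from the data; inconclusive = only one of the two criteria is met; inactive = neither criterion is met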
T cruzi growth-3 = blocks T. cruzi growth in NIH3T3 host cells; shares compounds with T cruzi growth-1; inhibition, % at 2.09 µM; 5,600 compounds, 21% hits; AID 651740; T. cruzi beta-gal in NIH3T3, GalScreen luminescence, 90 h;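 active = mean inhibition above about 95%, with at least 55% of replicates also reaching it, limit read from the data; inconclusive = meets just one of the two conditions; inactive = meets neither condition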;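 note: plate controls were neutral control median for no effect and positive control median for full effect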
3T3 cytotox = NIH/3T3 (mouse) viability loss; NIH/3T3 viability, CellTiter-Glo ATP luminescence, 90 h; cytotoxicity (signal decrease), % at 8.35 µM; 5,600 compounds, 14% hits; shares compounds with T cruzi growth-1;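 active = mean signal decrease across replicates above about 35% based on untreated-well scatter, with enough replicates individually passing, limit read from the data; inconclusive = no rule stated though some were filed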;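 note: 0% = median of neutral control wells and 100% = median of positive control wells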
3T3 cytotox 2 = kills mouse NIH/3T3 fibroblasts; shares compounds with T cruzi growth-1; NIH/3T3 viability, CellTiter-Glo ATP luminescence, 90 h; inhibition, % at 24.9 µM; 5,600 compounds, 56% hits;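 active = mean loss of cell viability signal at or above a set limit, and enough replicates individually reaching it; inconclusive = meets only the mean limit or only the replicate share; inactive = meets neither condition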;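 note: 0% = median of neutral control wells and 100% = median of positive control wells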
* = called active by the depositor; u = inconclusive; x = no result shown. The list is not random: actives were taken first. Their share in the collection is about 5.9%.

SMILES	Pf Dd2 inh	KDM4C inh	IDH1 mut inh	T cruzi growth-1	T cruzi growth-2	T cruzi growth-3	3T3 cytotox	3T3 cytotox 2
COCC#Cc1ccc([C@@H]2[C@H](CO)N3C(=O)CN(C(=O)C4CC4)C[C@@H]23)cc1	3	4	x	x	x	x	x	x
Cc1ccc(-c2ccc3c(c2)O[C@@H](CN(C)Cc2cncnc2)[C@H](C)CN([C@H](C)CO)S3(=O)=O)cc1	-2	-1	0	x	x	x	x	x
CCNC(=O)[C@@H]1[C@@H](CO)[C@@H]2Cn3c(ccc(/C=C/c4ccccc4)c3=O)[C@H]1N2C(C)=O	4	0	x	23	x	x	x	x
CCCC(=O)Nc1ccc2c(c1)C(=O)N(C)C[C@@H](OC)[C@@H](C)CN(C(=O)c1cnccn1)[C@H](C)CO2	23	1	0	38	x	x	x	x
Cc1ccc(S(=O)(=O)Nc2ccc3c(c2)C(=O)N([C@@H](C)CO)C[C@@H](C)[C@@H](CN(C)CC2CC2)OCCCC[C@@H](C)O3)cc1	-28	x	x	u	81	26	-13	-14
COc1ccc(NC(=O)Nc2ccc3c(c2)C(=O)N([C@H](C)CO)C[C@@H](C)[C@H](CN(C)S(=O)(=O)c2ccc(F)cc2)O3)cc1	5	1	x	17	x	x	x	x
C[C@@H]1CCCCO[C@@H](CN(C)Cc2ccc(C(F)(F)F)cc2)[C@H](C)CN([C@H](C)CO)C(=O)c2cc(NS(=O)(=O)c3cccs3)ccc2O1	-65	-1	1	114*	98*	114*	-10	104*
Cc1cc(C(=O)Nc2cccc3c2O[C@H](CN(C)Cc2ccc(C(F)(F)F)cc2)[C@H](C)CN([C@H](C)CO)C3=O)n(C)n1	-42	-1	x	18	x	x	x	x
COc1ccc(-c2ccc3n(c2=O)C[C@H]2[C@H](CO)[C@@H](C(=O)N(C)C)N(CC4CC4)[C@@H]32)cc1	-2	17	x	103*	-33	13	1	7
COc1ccc(NC(=O)N(C)C[C@H]2Oc3ccc(NC(=O)CCCCCC(=O)Nc4ccccc4N)cc3C(=O)N([C@@H](C)CO)C[C@H]2C)cc1	-22	-2	x	x	x	x	x	x
C[C@@H]1CN([C@H](C)CO)C(=O)c2cc(NS(=O)(=O)c3ccc(Cl)cc3)ccc2O[C@@H](C)CCCCO[C@@H]1CN(C)S(=O)(=O)c1ccccc1	-64	-3	1	118*	104*	93	-27	22
C[C@H]1CN([C@@H](C)CO)C(=O)c2cc(NS(=O)(=O)c3ccc(F)cc3)ccc2O[C@@H]1CN(C)Cc1ccc(Cl)c(Cl)c1	-7	2	0	u	101*	73	25	98*
C[C@@H]1CCCCO[C@H](CN(C)Cc2ccncc2)[C@H](C)CN([C@H](C)CO)C(=O)c2cc(NC(=O)C3CCCCC3)ccc2O1	x	-1	x	22	x	x	x	x
C[C@H](CO)N1C[C@H](C)[C@H](CN(C)Cc2ccccc2)Oc2cc(C3=CCCCC3)ccc2S1(=O)=O	-9	-1	-2	u	100*	71	0	103*
O=C(N[C@@H]1CC[C@H](CC(=O)N2CCN(c3ccccc3)CC2)O[C@@H]1CO)c1ccncc1	12	0	0	-4	x	x	x	x
Cc1ccc(S(=O)(=O)N(C)C[C@@H]2Oc3cc(C#CC4CCCC4)ccc3S(=O)(=O)N([C@H](C)CO)C[C@@H]2C)cc1	-29	0	0	125*	89	103*	7	4
C[C@H]1CN([C@@H](C)CO)C(=O)c2cccc(NC(=O)C3CC3)c2O[C@@H]1CN(C)Cc1ccc(-c2ccccc2)cc1	-60	-1	x	73	x	x	x	x
CC(C)C#Cc1ccc2c(c1)O[C@H](CN(C)C(=O)c1cccc(F)c1)[C@@H](C)CN([C@H](C)CO)S2(=O)=O	-60	0	-3	u	106*	71	13	u
CCC(=O)N1CCCCN2[C@H](CO)[C@H](c3ccc(C#Cc4ccccc4)cc3)[C@@H]2C1	-14	-1	x	117*	104*	85	52*	58*
CN1c2ccc(-c3ccccc3)cc2[C@H]2[C@H](CCN2C(=O)Cc2cccnc2)[C@H]1CO	6	1	x	u	99*	76	-11	-7
Cc1noc(C)c1S(=O)(=O)Nc1ccc2c(c1)CC(=O)N([C@H](C)CO)C[C@@H](C)[C@@H](CN(C)S(=O)(=O)c1ccc(F)cc1)O2	-6	-3	0	16	x	x	x	x
O=C(c1ccccc1F)N1CC[C@@H]2[C@H](CO)Nc3ccc(-c4ccccc4)cc3[C@@H]21	26	-1	x	81	x	x	x	x
COc1cccc(-c2ccc3c(c2)[C@H]2[C@H](CCN2C(=O)C2CCOCC2)[C@H](CO)N3)c1	-24	-2	x	u	103*	65	3	20
O=S(=O)(N[C@H]1CC[C@@H](CCn2cc(C3CC3)nn2)O[C@H]1CO)c1ccc(Cl)cc1	-26	0	0	-5	x	x	x	x
COCC(=O)N1CC[C@@H]2[C@H]1c1cc(-c3ccc(C#N)cc3)ccc1N[C@@H]2CO	-63	1	x	114*	100*	41	5	11
SMILES	Pf Dd2 inh	KDM4C inh	IDH1 mut inh	T cruzi growth-1	T cruzi growth-2	T cruzi growth-3	3T3 cytotox	3T3 cytotox 2
C[C@H](CO)N1C[C@H](C)[C@H](CN(C)Cc2ccc(C(=O)Nc3ccccc3N)cc2)Oc2c(NC(=O)c3ccncc3)cccc2C1=O	6	-1	-1	u	105*	83	5	u
COC(=O)c1ccc2c(=O)n(-c3ccccc3)c(SCC(=O)Nc3ccccc3)nc2c1	x	x	0	x	x	x	x	x
C[C@H](CO)N1C[C@H](C)[C@@H](CN(C)Cc2ccncc2)OCCCC[C@H](C)Oc2ccc(NC(=O)Nc3ccc4c(c3)OCO4)cc2C1=O	25	2	10	-18	x	x	x	x
N#Cc1ccc(-c2ccc3c(c2)[C@@H]2[C@@H](CCN2C(=O)Cc2ccccc2)[C@@H](CO)N3)cc1	-60	1	x	98*	100*	100*	8	40*
C[C@@H]1CN([C@@H](C)CO)S(=O)(=O)c2ccc(Br)cc2O[C@H]1CN(C)Cc1ccncc1	-41	x	x	101*	102*	99*	25	14
Cc1noc(C)c1S(=O)(=O)Nc1ccc2c(c1)C(=O)N([C@H](C)CO)C[C@H](C)[C@H](CN(C)Cc1ccc(C(F)(F)F)cc1)OCCCC[C@@H](C)O2	13	2	0	u	106*	-1	2	u
O=C(CN1CCOCC1)N1CCCCN2[C@H](CO)[C@H](c3ccc(C#Cc4ccccc4F)cc3)[C@@H]2C1	6	1	x	106*	101*	58	45*	76*
N#C[C@H]1[C@@H](c2ccc(-c3ccccc3)cc2)[C@@H](CO)N1C(=O)Cc1ccccc1	14	0	x	49	x	x	x	x
C[C@H]1CN([C@@H](C)CO)C(=O)c2c(c3ccccc3n2C)-c2ccccc2CO[C@@H]1CN(C)S(=O)(=O)c1ccsc1	-80*	-4	x	114*	107*	57	1	9
